Our source for the GI50 values is ChEMBL document CHEMBL1154766, “Synthesis and biological evaluation of new podophyllic aldehyde derivatives with cytotoxic and apoptosis-inducing activities” (2010).

Common to all, as to assay type: functional
One experiment concerns MDA-MB-231. Put plainly: Cytotoxicity against human MDA-MB-231 cells after 72 hrs by SRB assay. As to conditions: MDA-MB-231, 72 h. The procedure, abridged:
(§1)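 SRB growth assay: 5 × 10³ cells/well in RPMI, attached 18 h drug-free, then compound added in DMSO/H₂O 3:7 for 72 h. Fixed with cold 50% TCA 60 min at 4 °C, stained 0.4% SRB in 1% acetic acid 10 min, bound dye solubilized in Tris, OD 490 nm. GI50 from 100[(T−T0)/(C−T0)] = 50; mean of triplicates.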

In the next experiment the test system is A549. Put plainly: Cytotoxicity against human A549 cells after 72 hrs by SRB assay. As to conditions: A549, 72 h. The procedure, abridged: as §1
In the next experiment the test system is HT-29. Put plainly: Cytotoxicity against human HT-29 cells after 72 hrs by SRB assay. As to conditions: HT-29, 72 h. The procedure, abridged: as §1

With `CCNCC1=Cc2cc3c(cc2[C@@H](c2cc(OC)c(OC)c(OC)c2)[C@@H]1C(=O)N1CCCC1)OCO3`, the GI50 in the experiment on MDA-MB-231, in the experiment on A549 and with HT-29 was greater than 20000 nM in each case.

As for `CCOC(=O)[C@@H]1C(C=O)=Cc2cc3c(cc2[C@H]1c1cc(OC)c(OC)c(OC)c1)OCO3`, the GI50 in the experiment on MDA-MB-231 is 540 nM; in the experiment on A549 it was 180 nM; with HT-29, 200 nM.

As for `COc1cc([C@@H]2c3cc4c(cc3C=C(C=O)[C@H]2C(=O)N2CCCC2)OCO4)cc(OC)c1OC`, the concentration for 50% growth inhibition (GI50) with MDA-MB-231 was found to be 8200 nM; in the experiment with A549 it was 6600 nM; with HT-29, 7300 nM.

For the compound `C=CCOC(=O)[C@H]1[C@H](c2cc(OC)c(OC)c(OC)c2)c2cc3c(cc2[C@H](O)[C@H]1CO)OCO3` [ALLYL PICROPODOPHYLLATE], the results for the GI50 with MDA-MB-231, with A549 and in the experiment on HT-29 were 110 nM, 120 nM and 80 nM, respectively.

In the case of `CCCNCC1=Cc2cc3c(cc2[C@@H](c2cc(OC)c(OC)c(OC)c2)[C@@H]1C(=O)OCC)OCO3`, the GI50 in the experiment on MDA-MB-231 was 370 nM; with A549, 230 nM; in the experiment on HT-29, 270 nM.

In the case of `CCNC(=O)[C@H]1[C@H](c2cc(OC)c(OC)c(OC)c2)c2cc3c(cc2[C@H](O)[C@H]1CO)OCO3`, the GI50 with MDA-MB-231 was 10000 nM; with A549, 9800 nM; in the experiment with HT-29, 10000 nM.

Consider `CCNCC1=Cc2cc3c(cc2[C@@H](c2cc(OC)c(OC)c(OC)c2)[C@@H]1C(=O)OC)OCO3`, for which the concentration for 50% growth inhibition (GI50) in the experiment with MDA-MB-231 was determined as 2600 nM; in the experiment with A549 it was 700 nM; in the experiment on HT-29 it was 400 nM.

For the compound `CCCNCC1=Cc2cc3c(cc2[C@@H](c2cc(OC)c(OC)c(OC)c2)[C@@H]1C(=O)OCc1cc(OC)c(OC)c(OC)c1)OCO3`, the concentration for 50% growth inhibition (GI50) in the experiment on MDA-MB-231 came to 6400 nM; in the experiment with A549, 1900 nM; with HT-29 it was 2000 nM.

On to `COc1ccc(NCC2=Cc3cc4c(cc3[C@@H](c3cc(OC)c(OC)c(OC)c3)[C@@H]2C(=O)N2CCCC2)OCO4)cc1`, for which the values for the 50% growth inhibitory concentration (GI50) with MDA-MB-231, with A549 and with HT-29 were greater than 17000 nM, 15000 nM and 15000 nM, respectively.

For `CCC/N=C/C1=Cc2cc3c(cc2[C@@H](c2cc(OC)c(OC)c(OC)c2)[C@@H]1C(=O)OC)OCO3`, the GI50 turned out to be 1300 nM in the experiment with MDA-MB-231, 41 nM in the experiment with A549 and 41 nM in the experiment on HT-29.

For the compound `CCCCCCCOC(=O)[C@H]1[C@H](c2cc(OC)c(OC)c(OC)c2)c2cc3c(cc2[C@H](O)[C@H]1CO)OCO3` [HEPTYL PICROPODOPHYLLATE], the concentration for 50% growth inhibition (GI50) amounted to 180 nM in the experiment with MDA-MB-231, 190 nM in the experiment with A549 and 160 nM in the experiment on HT-29.

Take `CCOC(=O)[C@H]1[C@H](c2cc(OC)c(OC)c(OC)c2)c2cc3c(cc2[C@H](O)[C@H]1CO)OCO3` [ETHYL PICROPODOPHYLLATE]: the concentration for 50% growth inhibition (GI50) turned out to be 90 nM with MDA-MB-231, 70 nM in the experiment on A549 and 90 nM in the experiment on HT-29.

`COC(=O)[C@@H]1C(CNc2ccc(OC)cc2)=Cc2cc3c(cc2[C@H]1c1cc(OC)c(OC)c(OC)c1)OCO3`: the GI50 worked out at 2400 nM in the experiment on MDA-MB-231, 1000 nM with A549 and 700 nM in the experiment with HT-29.

For `COc1cc([C@@H]2c3cc4c(cc3[C@H](O)[C@@H](CO)[C@H]2C(=O)OC/C=C/c2ccccc2)OCO4)cc(OC)c1OC` [CINNAMYL PICROPODOPHYLLATE], the GI50 was 180 nM with MDA-MB-231, 200 nM in the experiment on A549 and 150 nM in the experiment with HT-29.

In the case of `COc1cc([C@@H]2c3cc4c(cc3[C@H](O)[C@@H](CO)[C@H]2C(=O)N2CCCC2)OCO4)cc(OC)c1OC` [PICROPODOPHYLLIC ACID PYRROLIDINYL AMIDE], the GI50 in the experiment on MDA-MB-231 turned out to be 7800 nM; in the experiment on A549 it was 6800 nM; with HT-29 it was 7800 nM.

Take `COc1cc([C@@H]2c3cc4c(cc3[C@H](O)[C@H]3COC(=O)[C@H]23)OCO4)cc(OC)c1OC` [PODOFILOX]: the GI50 in the experiment on A549 was 12 nM; in the experiment on HT-29, 24 nM.

In the case of `CCC/N=C/C1=Cc2cc3c(cc2[C@@H](c2cc(OC)c(OC)c(OC)c2)[C@@H]1C(=O)OCc1cc(OC)c(OC)c(OC)c1)OCO3`, the GI50 in the experiment with MDA-MB-231 is 130 nM; in the experiment with A549 it was 5.2 nM; in the experiment with HT-29, 4.3 nM.

In the case of `COc1cc([C@@H]2c3cc4c(cc3[C@H](O)[C@@H](CO)[C@H]2C(=O)OCCCBr)OCO4)cc(OC)c1OC`, the GI50 in the experiment on MDA-MB-231 is 34 nM; in the experiment with A549, greater than 17000 nM; with HT-29, 22 nM.

As for `COC(=O)[C@@H]1C(C=O)=Cc2cc3c(cc2[C@H]1c1cc(OC)c(OC)c(OC)c1)OCO3` [PODOPHYLLIC ALDEHYDE], the GI50 in the experiment on MDA-MB-231 is 200 nM; in the experiment on A549 it was 61 nM; in the experiment on HT-29 it was 38 nM.

In the case of `COC(=O)[C@@H]1C(CNc2ccc(C)cc2)=Cc2cc3c(cc2[C@H]1c1cc(OC)c(OC)c(OC)c1)OCO3`, the concentration for 50% growth inhibition (GI50) in the experiment with MDA-MB-231 was 1500 nM; in the experiment on A549, 900 nM; in the experiment with HT-29, 800 nM.

Turning to `COC(=O)[C@@H]1C(/C=N/c2ccc(OC)cc2)=Cc2cc3c(cc2[C@H]1c1cc(OC)c(OC)c(OC)c1)OCO3`, the 50% growth inhibitory concentration (GI50) worked out at 94 nM in the experiment on A549 and 9.4 nM in the experiment with HT-29.

Turning to `CCC/N=C/C1=Cc2cc3c(cc2[C@@H](c2cc(OC)c(OC)c(OC)c2)[C@@H]1C(=O)OCC)OCO3`, the GI50 worked out at 1200 nM in the experiment with MDA-MB-231, 230 nM in the experiment with A549 and 390 nM in the experiment on HT-29.

On to `CCOC(=O)COC(=O)[C@H]1[C@H](c2cc(OC)c(OC)c(OC)c2)c2cc3c(cc2[C@H](O)[C@H]1CO)OCO3` [ETHOXYCARBONYLMETHYL PICROPODOPHYLLATE], for which the GI50 in the experiment with MDA-MB-231 worked out at 160 nM; with A549, 170 nM; in the experiment on HT-29, 180 nM.

Take `CC/N=C/C1=Cc2cc3c(cc2[C@@H](c2cc(OC)c(OC)c(OC)c2)[C@@H]1C(=O)OC)OCO3`: the values for the GI50 in the experiment on A549 and in the experiment with HT-29 were 22 nM and 2.2 nM, respectively.

For the compound `CCCNCC1=Cc2cc3c(cc2[C@@H](c2cc(OC)c(OC)c(OC)c2)[C@@H]1C(=O)OC)OCO3`, the concentration for 50% growth inhibition (GI50) was 5500 nM in the experiment on MDA-MB-231, 1500 nM in the experiment on A549 and 1000 nM in the experiment on HT-29.

Usually GI50 stands for the concentration at which growth is held to half of that of the control. Higher therefore signals less potent growth inhibition.
